Results: ChEMBL document CHEMBL1773052, “3-Trifluoromethylquinoxaline N,N'-dioxides as anti-trypanosomatid agents. Identification of optimal anti-T. cruzi agents and mechanism of action studies” (J Med Chem, 2011)

Columns and labels:
Trypanosoma cruzi [1] = experiment: Antitrypanosomal activity against Trypanosoma cruzi Tulahuen 2 epimastigotes assessed as growth inhibition at 25 uM after 5 days relative to control; type: functional; conditions: Tulahuen 2, 120 h, read-out: GI
In short: (§1)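 Epimastigotes grown axenically at 28 °C in BHI-tryptose + 5% FBS; a 10-day stationary culture was inoculated to 1 × 10⁶ cells/mL. Drug added from DMSO stock, final DMSO ≤0.4%, vehicle control. A600 read daily. PGI on day 5 corrects for day-0 absorbance, relative to control. […] Three independent experiments.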

Trypanosoma cruzi [2] = experiment: Antitrypanosomal activity against Trypanosoma cruzi Tulahuen 2 epimastigotes assessed as growth inhibition after 5 days; type: functional; conditions: Tulahuen 2, 120 h, read-out: ID50; in short: as §1
[3] = Selectivity index, ratio of ID50 for mouse J774 cells to ID50 for Trypanosoma cruzi Tulahuen 2 epimastigotes; type: toxicity, cell-based; conditions: J774 cells versus Trypanosoma cruzi Tulahuen 2 epimastigotes, read-out: Selectivity Index
[4] = Cytotoxicity against mouse J774 cells; type: cell-based; conditions: read-out: ID50 (the source's name)

IC50 (Trypanosoma cruzi [2]) [µM]	SMILES	inhibition of growth at 25 µM (Trypanosoma cruzi [1]) [%]	selectivity ratio [3]	CC50 [4] [µM]
–	CCOC(=O)c1c(-c2ccccc2)[n+]([O-])c2cc(OC)ccc2[n+]1[O-]	0	–	–
3.5	COc1ccc2c(c1)[n+]([O-])c(C(F)(F)F)c(C(=O)c1ccccc1)[n+]2[O-]	98	–	–
12.5	CCOC(=O)c1c(-c2ccccc2)[n+]([O-])c2cc(Cl)ccc2[n+]1[O-]	88	–	–
4.9	CC(C)(C)C(=O)c1c(C(F)(F)F)[n+]([O-])c2cc(F)c(F)cc2[n+]1[O-]	100	< 0.6	16.2
0.5	CCC(=O)c1c(C(F)(F)F)[n+]([O-])c2cc(F)c(F)cc2[n+]1[O-]	100	–	–
0.78	CCC(=O)c1c(C(F)(F)F)[n+]([O-])c2cc(Cl)c(Cl)cc2[n+]1[O-]	100	–	–
–	COC(=O)c1c(C)[n+]([O-])c2cc(C)c(C)cc2[n+]1[O-]	10	–	–
3.3	CCOC(=O)c1c(-c2ccccc2)[n+]([O-])c2cc(F)c(F)cc2[n+]1[O-]	100	–	–
–	Cc1cc2c(cc1C)[n+]([O-])c(C(=O)NC(C)(C)C)c(C)[n+]2[O-]	0	–	–
> 2.5	CC(C)C(=O)c1c(C(F)(F)F)[n+]([O-])c2ccccc2[n+]1[O-]	100	–	–
–	Cc1ccc2c(c1)[n+]([O-])c(C)c(C(=O)c1ccccc1)[n+]2[O-]	8	–	–
11.8	Cc1c(C(=O)c2ccccc2)[n+]([O-])c2cc(Cl)c(Cl)cc2[n+]1[O-]	91	–	–
–	Cc1c(C(=O)c2ccccc2)[n+]([O-])c2ccccc2[n+]1[O-]	19	–	–
18.4	CC(=O)c1c(C)[n+]([O-])c2cc(Cl)c(Cl)cc2[n+]1[O-]	60	–	–
2.8	O=C(c1cccs1)c1c(C(F)(F)F)[n+]([O-])c2cc(F)c(F)cc2[n+]1[O-]	100	–	–
–	Cc1c(Cc2ccccc2)[n+]([O-])c2ccccc2[n+]1[O-]	0	–	–
–	CCOC(=O)c1c(-c2ccccc2)[n+]([O-])c2cc(C)c(C)cc2[n+]1[O-]	0	–	–
3	CC(=O)c1c(C(F)(F)F)[n+]([O-])c2ccccc2[n+]1[O-]	100	2.8	8.55
–	COc1ccc2c(c1)[n+]([O-])c(C)c(C(=O)c1ccccc1)[n+]2[O-]	9	–	–

IC50 (Trypanosoma cruzi [2]) [µM]	SMILES	inhibition of growth at 25 µM (Trypanosoma cruzi [1]) [%]	selectivity ratio [3]	CC50 [4] [µM]
1.4	Cc1cc2c(cc1C)[n+]([O-])c(C(F)(F)F)c(C(=O)c1ccccc1)[n+]2[O-]	72	–	–
3.9	O=C(c1cccc2ccccc12)c1c(C(F)(F)F)[n+]([O-])c2cc(F)c(F)cc2[n+]1[O-]	100	–	–
–	CCOC(=O)c1c(-c2ccccc2)[n+]([O-])c2ccccc2[n+]1[O-]	29	–	–
–	CC(=O)c1c(C)[n+]([O-])c2ccccc2[n+]1[O-] [MEQUINDOX]	29	–	–
–	Cc1cc2c(cc1C)[n+]([O-])c(C(=O)Nc1ccccc1)c(C)[n+]2[O-]	16	–	–
2.4	O=C(c1ccccc1)c1c(C(F)(F)F)[n+]([O-])c2cc(Cl)c(Cl)cc2[n+]1[O-]	100	–	–
–	CCOC(=O)c1c(C)[n+]([O-])c2cc(Cl)c(Cl)cc2[n+]1[O-]	32	–	–
10	COc1ccc2c(c1)[n+]([O-])c(C(F)F)c(C(=O)c1ccccc1)[n+]2[O-]	100	–	–
–	CCOC(=O)c1c(-c2ccccc2)[n+]([O-])c2cc(C)ccc2[n+]1[O-]	13	–	–
3	O=C(c1ccccc1)c1c(C(F)(F)F)[n+]([O-])c2cc(Cl)ccc2[n+]1[O-]	90	–	–
–	Cc1c(Cc2ccccc2)[n+]([O-])c2ccc(Cl)cc2[n+]1[O-]	0	–	–
–	Cc1c(C(=O)c2ccccc2)[n+]([O-])c2ccc(Cl)cc2[n+]1[O-]	33	–	–
5	O=C(c1ccco1)c1c(C(F)(F)F)[n+]([O-])c2cc(C(F)(F)F)ccc2[n+]1[O-]	100	–	–
1.3	Cc1ccc2c(c1)[n+]([O-])c(C(F)(F)F)c(C(=O)c1ccccc1)[n+]2[O-]	99	–	–
–	Cc1ccccc1NC(=O)c1c(C)[n+]([O-])c2ccccc2[n+]1[O-]	21	–	–
–	Cc1ccccc1NC(=O)c1c(C)[n+]([O-])c2cc(Cl)c(Cl)cc2[n+]1[O-]	49	–	–
6.4	O=C(c1ccccc1)c1c(C(F)F)[n+]([O-])c2cc(Cl)ccc2[n+]1[O-]	100	–	–
–	Cc1c(C(=O)Nc2ccccc2)[n+]([O-])c2cc(Cl)c(Cl)cc2[n+]1[O-]	61	–	–
–	O=C(c1ccccc1)c1nc2ccccc2nc1C(F)(F)F	49	–	–

IC50 (Trypanosoma cruzi [2]) [µM]	SMILES	inhibition of growth at 25 µM (Trypanosoma cruzi [1]) [%]	selectivity ratio [3]	CC50 [4] [µM]
1.4	CC(C)C(=O)c1c(C(F)(F)F)[n+]([O-])c2cc(Cl)c(Cl)cc2[n+]1[O-]	100	–	–
–	Cc1c(C(=O)NC(C)(C)C)[n+]([O-])c2cc(Cl)c(Cl)cc2[n+]1[O-]	28	–	–
–	CC(=O)c1c(C)[n+]([O-])c2cc(C)c(C)cc2[n+]1[O-]	2	–	–
25	Cc1ccc2c(c1)[n+]([O-])c(C(F)F)c(C(=O)c1ccccc1)[n+]2[O-]	50.8	–	–
2.5	O=C(c1ccc(Cl)cc1)c1c(C(F)(F)F)[n+]([O-])c2cc(F)c(F)cc2[n+]1[O-]	100	–	–
2.5	O=C(c1ccco1)c1c(C(F)(F)F)[n+]([O-])c2cc(F)c(F)cc2[n+]1[O-]	100	–	–
–	Cc1c(Cc2ccccc2)[n+]([O-])c2cc(Cl)c(Cl)cc2[n+]1[O-]	24	–	–
–	COC(=O)c1c(C)[n+]([O-])c2cc(Cl)c(Cl)cc2[n+]1[O-]	66	–	–
–	CC(C)(C)C(=O)c1nc2ccccc2nc1C(F)(F)F	43	–	–
–	CC(C)(C)C(=O)c1c(C(F)(F)F)[n+]([O-])c2ccccc2[n+]1[O-]	26	< 0.3	8.7
4.7	O=C(c1ccccc1)c1c(C(F)F)[n+]([O-])c2cc(Cl)c(Cl)cc2[n+]1[O-]	100	–	–
–	O=C(c1ccccc1)c1c(C(F)F)[n+]([O-])c2ccccc2[n+]1[O-]	35.8	–	–
–	CC(C)C(=O)c1c(C(F)(F)F)[n+]([O-])c2cc(F)c(F)cc2[n+]1[O-]	23.6	< 0.5	11.5
–	Cc1cc2c(cc1C)[n+]([O-])c(C(=O)Nc1ccccc1C)c(C)[n+]2[O-]	12	–	–
6.3	O=C(c1ccccc1)c1c(C(F)F)[n+]([O-])c2cc(F)ccc2[n+]1[O-]	100	–	–
4.8	O=C(c1ccco1)c1c(C(F)(F)F)[n+]([O-])c2ccc(C(F)(F)F)cc2[n+]1[O-]	100	–	–
–	CCOC(=O)c1c(C)[n+]([O-])c2cc(C)c(C)cc2[n+]1[O-]	1	–	–
–	Cc1cc2c(cc1C)[n+]([O-])c(Cc1ccccc1)c(C)[n+]2[O-]	0	–	–
–	Cc1cc2c(cc1C)[n+]([O-])c(C(=O)c1ccccc1)c(C)[n+]2[O-]	3	–	–
